Reference: ChEMBL document CHEMBL3351250, “Modified salicylanilide and 3-phenyl-2H-benzo[e][1,3]oxazine-2,4(3H)-dione derivatives as novel inhibitors of osteoclast differentiation and bone resorption” (J Med Chem, 2014)

Legend:
[1] = Cytotoxicity against mouse RAW264.7 cells assessed as survival rate at 10 uM after 24 hrs by MTT assay; format: cell-based; settings: read-out: Activity
Outline: (§1)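 Cells at 1 × 10⁴/well in DMEM + 10% FBS, exposed to compounds for 24 h at 37 °C, 5% CO₂. After PBS washes, MTT (0.5 mg/mL in medium) added for 1 h at 37 °C; formazan dissolved in DMSO, absorbance read at 540 nm. Viability expressed as % of DMSO control; CC₅₀ is the concentration giving 50% loss of mean viability (N = 3).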

[2] = Cytotoxicity against mouse RAW264.7 cells assessed as reduction in survival rate after 24 hrs by MTT assay; format: cell-based; outline: as §1
[3] = test system: RAW264.7; test: Inhibition of RANKL-induced osteoclastogenesis in mouse RAW264.7 cells assessed as TRAP+ multinucleated cells level at 10 uM incubated for 4 days by TRAP staining assay; format: functional; design: scale not given: the % may be the effect or the level left
Outline: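 Cells plated at 1 × 10³ (96-well) or 5 × 10⁴ (48-well) in α-MEM with 10% FBS, 2 mM […], 100 ng/mL recombinant murine RANKL and compound for 4 days; medium changed on day 2. Fixed in acetone/citrate/formaldehyde for 5 min and TRAP-stained. TRAP⁺ cells with >5 nuclei counted by light microscopy, expressed as % of the RANKL-only group.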

[4] = test system: RAW264.7; test: Inhibition of RANKL-induced osteoclastogenesis in mouse RAW264.7 cells assessed as reduction in TRAP activity incubated for 4 days by TRAP staining assay; format: functional, cell-based; settings: RAW264.7, 96 h
Outline: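 RAW264.7 cells were RANKL-differentiated (100 ng/mL recombinant soluble murine RANKL in α-MEM/10% FBS, compounds at various concentrations, 4 days, medium changed day 2). TRAP activity was read with 2 mg/mL 4-nitrophenyl phosphate in 0.09 M citrate buffer for 15 min at 37 °C, stopped with 0.1 N NaOH. Expressed as % of RANKL-only; IC50 is 50% inhibition.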

[5] = test system: RAW264.7; test: Inhibition of RANKL-induced osteoclastogenesis in mouse RAW264.7 cells assessed as TRAP+ multinucleated cells level incubated for 4 days by TRAP staining assay; format: functional, cell-based; settings: RAW264.7, 96 h
Outline: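 RAW264.7 cells in α-MEM with 10% FBS, 2 mM […], 100 ng/mL recombinant soluble murine RANKL and a range of compound concentrations for 4 days, with medium changed on day 2. Cells fixed in acetone/citrate/formaldehyde for 5 min and TRAP-stained. Cells with >5 nuclei counted by light microscopy and expressed as % of RANKL-only; IC50 is 50% inhibition.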

Structure (SMILES)	viability at 24 h, 10 µM [1] [%]	CC50 at 24 h [2] [µM]	Activity [3] [%]	IC50 [4] [µM]	IC50 [5] [µM]
COc1ccc(C(=O)Nc2ccc(I)cc2F)c(OC)c1	95	> 40	92.4	–	–
O=C(Nc1ccc(-c2ccc(Cl)cc2F)cc1F)c1ccccc1O	90.9	27.2	84.8	–	–
O=C(Nc1ccc(I)cc1F)c1ccccc1OCc1ccc(F)cc1F	85	32.6	85.5	–	–
O=C(Nc1ccc(Cl)cc1F)c1ccccc1	105	> 40	77.9	–	–
O=C(O)c1ccccc1O [SALICYLIC ACID]	–	> 40	–	–	–
COc1ccc(C(=O)Nc2ccc(-c3ccc(Cl)cc3Cl)cc2F)c(O)c1	102	> 40	92.5	–	–
COc1ccc2c(=O)n(-c3ccc(F)cc3F)c(=O)oc2c1	90.9	> 40	67.5	–	–
COc1ccc(C(=O)Nc2ccc(F)cc2F)cc1	102	> 40	73.3	–	–
O=C(Nc1ccc(I)cc1F)c1ccccc1	105	> 40	76.8	–	–
COc1ccc(C(=O)Nc2ccc(Cl)cc2F)c(O)c1	103	32.3	23.8	–	–
O=C(Nc1ccc(F)cc1F)c1ccccc1OCc1ccc(F)cc1F	101	> 40	97.6	–	–
COc1ccc2c(=O)n(-c3ccc(I)cc3F)c(=O)oc2c1	103	30.1	44.4	–	–
COc1ccc(C(=O)Nc2ccc(F)cc2F)c(OCc2ccc(F)cc2F)c1	106	> 40	66.2	–	–
COc1ccc(C(=O)O)c(O)c1 [4-METHOXYSALICYLIC ACID]	99.4	> 40	79.6	–	–
O=c1oc2ccccc2c(=O)n1-c1ccc(F)cc1F	88.8	> 40	82.5	–	–
COc1ccc(C(=O)Nc2ccc(Cl)cc2F)c(OC)c1	52.9	13.6	60.2	–	–
COc1ccccc1C(=O)Nc1ccc(Cl)cc1F	102	> 40	86	–	–
COc1ccc2c(=O)n(-c3ccc(Cl)cc3F)c(=O)oc2c1	100	> 40	36	–	–

Structure (SMILES)	viability at 24 h, 10 µM [1] [%]	CC50 at 24 h [2] [µM]	Activity [3] [%]	IC50 [4] [µM]	IC50 [5] [µM]
O=C(Nc1ccc(-c2ccc(Cl)cc2Cl)cc1F)c1ccccc1O	105	29.8	91.2	–	–
COc1ccccc1C(=O)Nc1ccc(F)cc1F	108	> 40	89.1	–	–
O=C(Nc1ccc(F)cc1F)c1ccccc1O	76.1	38.4	85.2	–	–
O=C(Nc1ccc(Cl)cc1F)c1ccccc1OCc1ccc(F)cc1F	107	> 40	74.6	–	–
COc1ccccc1C(=O)Nc1ccc(I)cc1F	95.4	> 40	106.6	–	–
O=C(Nc1ccc(F)cc1F)c1ccccc1	105	> 40	75.2	–	–
COc1ccc(C(=O)Nc2ccc(F)cc2F)c(O)c1	89.7	> 40	74.9	–	–
COc1ccc(C(=O)Nc2ccc(I)cc2F)c(OCc2ccc(F)cc2F)c1	104	36.8	51.3	–	–
COc1ccc(C(=O)Nc2ccc(-c3ccc(F)cc3F)cc2F)c(O)c1	64.5	26.3	50.1	–	–
COc1ccc(C(=O)Nc2ccc(I)cc2F)cc1	91.4	32.8	89.3	–	–
O=C(Nc1ccc(Cl)cc1F)c1ccccc1O	93	23.2	49.4	12.5	10
COc1ccc(C(=O)Nc2ccc(F)cc2F)c(OC)c1	102	> 40	93	–	–
COc1ccc(C(=O)Nc2ccc(Cl)cc2F)cc1	106	> 40	100.4	–	–
O=C(Nc1ccc(-c2ccc(F)cc2F)cc1F)c1ccccc1O	102	28.6	100.1	–	–
COc1ccc(C(=O)Nc2ccc(I)cc2F)c(O)c1	94.4	27.6	39.4	–	–
COc1ccc(C(=O)Nc2ccc(Cl)cc2F)c(OCc2ccc(F)cc2F)c1	107	> 40	68.7	–	–
O=C(Nc1ccc(I)cc1F)c1ccccc1O	96.7	23.3	70.6	–	–
COc1ccc(C(=O)Nc2ccc(-c3ccc(Cl)cc3F)cc2F)c(O)c1	44.5	–	60.6	–	–
